Here are results for three compounds from ChEMBL document CHEMBL4229380, “Arylureas derived from colchicine: Enhancement of colchicine oncogene downregulation activity” (Eur J Med Chem, 2018).

In assay [1] the test system is HT-29. Description: Effect on VEGFR2 protein expression in human HT-29 cells assessed as VEGFR2 level at 25 nM after 48 hrs by ELISA. Format: functional. The method in brief:
(§1)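 HT-29 cells (1.5×10^5 per well, 24 h pre-culture) were treated 48 h and washed in PBS. They were lysed in Tris pH 7.4 buffer with detergents, phosphatase inhibitors, PMSF and protease inhibitors. Lysates were adjusted to 200 µg/mL protein (Bradford) and total c-Myc or VEGFR-2 was measured by sandwich ELISA kit. Values are % of DMSO control, ≥3 measurements.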
Background: ELISA stands for enzyme-linked immunosorbent assay.

The subject of assay [2] is HT-29. As to the kind of experiment: Induction of apoptosis in human HT-29 cells assessed as apoptotic cells at 40 nM after 48 hrs by Annexin V-FITC staining-based flow cytometric analysis (reference value: 13 +/- 3%). Format: functional. In general terms: Flow cytometry measures light scatter and fluorescence of single cells or particles in a stream.
The test system of assay [3] is HT-29. As to the kind of experiment: Effect on c-MYC gene expression in human HT-29 cells assessed as c-MYC level at 25 nM after 48 hrs by RT-qPCR analysis. Format: functional. Put shortly:
(§2)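 HT-29 cells at 70–80% confluence were seeded at 1.5×10^5 per well and left 24 h, then treated 48 h, with DMSO as control. Total RNA was extracted and VEGF-A, c-Myc and hTERT were quantified by TaqMan qPCR, normalized to β-actin and to living cell number. Results are % expression versus control, at least three measurements.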
For orientation: Real-time PCR tracks product formation cycle by cycle.

The test system of assay [4] is HT-29. Description: Effect on hTERT gene expression in human HT-29 cells assessed as hTERT level at 25 nM after 48 hrs by RT-qPCR analysis. The format is functional. The method in brief:
as §2

The subject of assay [5] is HT-29. Description: Effect on c-MYC protein expression in human HT-29 cells assessed as c-MYC level at 25 nM after 48 hrs by ELISA. Format: functional. The method in brief:
as §1

The test system of assay [6] is HT-29. Description: Induction of apoptosis in human HT-29 cells assessed as necrotic cells at 40 nM after 48 hrs by Annexin V-FITC staining-based flow cytometric analysis (reference value: 2 +/- 6%). The format is functional.
The test system of assay [7] is HT-29. As to the kind of experiment: Antiproliferative activity against human HT-29 cells after 2 days by MTT assay. The format is functional, cell-based. The conditions noted are these: HT-29, 48 h. Put shortly:
(§3)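 Cells (5×10^3 per well) in DMEM with 10% FBS, glucose, glutamine and antibiotics were exposed to serial dilutions (stocks in DMSO) for 2 days at 37 °C, 5% CO2. MTT was added for 3 h, formazan was dissolved in DMSO and absorbance read at 490 nm. Viability was taken as % of untreated cells. IC50 was read graphically from three independent experiments.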

The test system of assay [8] is HT-29. As to the kind of experiment: Induction of apoptosis in human HT-29 cells assessed as viable cells at 40 nM after 48 hrs by Annexin V-FITC staining-based flow cytometric analysis (reference value: 82 +/- 1%). The format is functional. To be noted: HT-29, 48 h, read-out: Activity.
For assay [9], the system named is HT-29. Description: Effect on VEGF protein expression in human HT-29 cells assessed as secreted VEGF level in culture media at 25 nM after 48 hrs by ELISA.
Assay [10] has as its system HT-29. Description: Effect on VEGF gene expression in human HT-29 cells assessed as VEGF level at 25 nM after 48 hrs by RT-qPCR analysis. The format is functional. The method in brief: as §2
In another assay the test system is HEK293. Description: Antiproliferative activity against human HEK293 cells after 2 days by MTT assay. The format is cell-based. To be noted: HEK293, 48 h. Put shortly: as §3
The next assay relates to MCF7. As to the kind of experiment: Antiproliferative activity against human MCF7 cells after 2 days by MTT assay. Format: functional, cell-based. The conditions noted are these: MCF7, 48 h. Put shortly:
as §3

For the next assay, the system named is HeLa. As to the kind of experiment: Antiproliferative activity against human HeLa cells after 2 days by MTT assay. The format is functional, cell-based. The conditions noted are these: 48 h. The method in brief:
as §3

Assay [11] has as its system HT-29. As to the kind of experiment: Induction of apoptosis in human HT-29 cells assessed as apoptotic cells at 500 nM after 48 hrs by Annexin V-FITC staining-based flow cytometric analysis (reference value: 13 +/- 3%). The format is functional.
The subject of assay [12] is HT-29. As to the kind of experiment: Induction of apoptosis in human HT-29 cells assessed as viable cells at 500 nM after 48 hrs by Annexin V-FITC staining-based flow cytometric analysis (reference value: 82 +/- 1%). Format: functional. To be noted: HT-29, 48 h, read-out: Activity.
The test system of assay [13] is HT-29. Description: Induction of apoptosis in human HT-29 cells assessed as necrotic cells at 500 nM after 48 hrs by Annexin V-FITC staining-based flow cytometric analysis (reference value: 2 +/- 6%). Format: functional.
Assay [14] relates to HT-29. As to the kind of experiment: Induction of apoptosis in human HT-29 cells assessed as necrotic cells at 25 nM after 48 hrs by Annexin V-FITC staining-based flow cytometric analysis (reference value: 2 +/- 6%). Format: functional.
Assay [15] relates to HT-29. Description: Induction of apoptosis in human HT-29 cells assessed as viable cells at 25 nM after 48 hrs by Annexin V-FITC staining-based flow cytometric analysis (reference value: 82 +/- 1%). The format is functional. To be noted: HT-29, 48 h, read-out: Activity.
Assay [16] has as its system HT-29. Description: Induction of apoptosis in human HT-29 cells assessed as apoptotic cells at 25 nM after 48 hrs by Annexin V-FITC staining-based flow cytometric analysis (reference value: 13 +/- 3%). Format: functional.

pIC50: −log10 of the molar value.

As usually defined, the pIC50 is the IC50 on a negative log10 scale, so that one unit is a factor of ten. A low value points to a high IC50. In the case of `COc1cc2c(c(OC)c1OC)-c1ccc(OC)c(=O)cc1[C@@H](NC(C)=O)CC2` [COLCHICINE], the Activity in the assay on HT-29 [1] came out at 94%; in the assay with HT-29 [2] it was 73%; in the assay with HT-29 [3], 37%; in the assay on HT-29 [4] it was 87%; with HT-29 [5], 63%; in the assay on HT-29 [6], 1%. Further, the figures for the Activity with HT-29 [9] and in the assay on HT-29 [10] were 40% and 55%, respectively. Also, the negative logarithm of the IC50 (pIC50) in the assay with HT-29 [7] is 7.89; in the assay with HEK293 it was 7.89; with MCF7 it was 7.70; in the assay on HeLa it was 7.85. Besides, the viability at 0.04 µM in the assay on HT-29 [8] is 26%.

For the compound `CCc1cccc(CC)c1NC(=O)N[C@H]1CCc2cc(OC)c(OC)c(OC)c2-c2ccc(OC)c(=O)cc21`, the negative logarithm of the IC50 (pIC50) is 6.08 in the assay with HT-29 [7], 6.10 in the assay on HEK293, 6.73 in the assay on MCF7 and 6.52 with HeLa. Also, the Activity came to 32% with HT-29 [11] and 1% in the assay on HT-29 [13]. In the assay with HT-29 [12], the viability at 0.5 µM was determined as 67%.

As to `COc1cc2c(c(OC)c1OC)-c1ccc(OC)c(=O)cc1[C@@H](NC(=O)Nc1ccccc1C)CC2`, the Activity with HT-29 [14] was found to be 2%; in the assay with HT-29 [16] it was 34%. The viability at 0.025 µM in the assay with HT-29 [15] amounted to 64%. In addition, the pIC50 was 7.59 in the assay with HT-29 [7], 7.36 in the assay on HEK293, 6.92 in the assay on MCF7 and 7.49 in the assay on HeLa.
